In publication PMC7670640 (Pharmacology Research & Perspectives, 2020):

Legend:
[1] = Lowest observed adverse effect level in dogs; type: in vivo
[2] = Multiple ascending dose part; type: in vivo, human
In short: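 Healthy men, double-blind, randomized 6 active:2 placebo per cohort. Oral test compound or placebo once daily for 14 days, each dose after a moderate-fat meal (~600 calories, ~30% from fat). An expansion cohort (24 planned) assessed GI tolerability. Monitoring covered AEs, physical exams, vital signs, ECGs, clinical labs, suicidal risk, and GI and hepatobiliary abnormalities. AEs were MedDRA 21.0-coded and summarized descriptively.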

HIV‐1 subtypes = test: Inhibition across HIV‐1 subtypes; conditions: background statement, no reference given
[3] = Multiple ascending dose part; type: in vivo, human; conditions: for AUC / Cmax / Tmax: human, plasma, oral, multiple‐dose; for AUC: AUC0‐24, geometric mean (%CVb); for Cmax: geometric mean (%CVb); for Tmax: median (range)
[4] = Single ascending dose part; type: in vivo, human; conditions: for AUC / Cmax / Tmax / half-life: human, plasma, oral
In short: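 Healthy men received a single oral dose of test compound after a moderate-fat meal (~600 calories, ~30% from fat). Plasma was taken from ~2 mL whole blood and assayed by HPLC-MS/MS. Cmax, tmax, AUC0-∞, AUC0-24 and terminal half-life came from standard noncompartmental analysis. Dose proportionality was assessed with a power model and ANOVA.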

[5] = 50 mg once daily for 14 days (N = 6)
[6] = 100 mg once daily for 14 days (N = 6)
[7] = 200 mg once daily for 14 days (N = 25; cohort 5 and expansion cohort)
[8] = 320 mg once daily for 14 days (N = 7)
[9] = Part 2, across 58 participants (GSK3640254 n = 44 or placebo n = 14)

C=C(C)[C@@H]1CC[C@]2(NCCN3CCS(=O)(=O)CC3)CC[C@]3(C)[C@H](CC[C@@H]4[C@@]5(C)CC=C(C6=CC[C@@](CF)(C(=O)O)CC6)C(C)(C)[C@@H]5CC[C@]43C)[C@@H]12 [GSK3640254]
maximum recommended starting dose [MRSD] based on lowest observed adverse effect level in dogs ([1]; calculated from dog level of 1 mg/kg): approximately 3.2 mg | lowest observed adverse effect level ([1]; dogs, absence of a NOAEL in dogs): 1 mg/kg | Adverse event: Abdominal distension [2, 5]: 0 n (%) | Adverse event: Abdominal pain [2, 5]: 1 (17) n (%) | Adverse event: Abnormal dreams [2, 5]: 0 n (%) | Adverse event: Agitation [2, 5]: 0 n (%) | Adverse event: Any event [2, 5]: 4 (67) n (%) | Adverse event: Arthropod bite [2, 5]: 0 n (%) | Adverse event: Back pain [2, 5]: 0 n (%) | Adverse event: Catheter‐site bruise [2, 5]: 0 n (%) | Adverse event: Catheter‐site pain [2, 5]: 0 n (%) | Adverse event: Constipation [2, 5]: 0 n (%) | Adverse event: Contact dermatitis [2, 5]: 1 (17) n (%) | Adverse event: Contusion [2, 5]: 1 (17) n (%) | Adverse event: Disturbance in attention [2, 5]: 0 n (%) | Adverse event: Dizziness [2, 5]: 1 (17) n (%) | Adverse event: Dry skin [2, 5]: 0 n (%) | Adverse event: Fatigue [2, 5]: 2 (33) n (%) | Adverse event: Gastrointestinal disorders [2, 5]: 2 (33) n (%) | Adverse event: Headache [2, 5]: 3 (50) n (%) | Adverse event: Lethargy [2, 5]: 0 n (%) | Adverse event: Musculoskeletal stiffness [2, 5]: 1 (17) n (%) | Adverse event: Nausea [2, 5]: 0 n (%) | Adverse event: Oropharyngeal pain [2, 5]: 0 n (%) | Adverse event: Rash [2, 5]: 0 n (%) | Adverse event: Somnolence [2, 5]: 1 (17) n (%) | Adverse event: Vessel puncture site bruise [2, 5]: 0 n (%) | Adverse event: Abdominal distension [2, 6]: 0 n (%) | Adverse event: Abdominal pain [2, 6]: 0 n (%) | Adverse event: Abnormal dreams [2, 6]: 0 n (%) | Adverse event: Agitation [2, 6]: 1 (17) n (%) | Adverse event: Any event [2, 6]: 5 (83) n (%) | Adverse event: Arthropod bite [2, 6]: 0 n (%) | Adverse event: Back pain [2, 6]: 1 (17) n (%) | Adverse event: Catheter‐site bruise [2, 6]: 1 (17) n (%) | Adverse event: Catheter‐site pain [2, 6]: 0 n (%) | Adverse event: Constipation [2, 6]: 0 n (%) | Adverse event: Contact dermatitis [2, 6]: 0 n (%) | Adverse event: Contusion [2, 6]: 1 (17) n (%) | Adverse event: Disturbance in attention [2, 6]: 0 n (%) | Adverse event: Dizziness [2, 6]: 2 (33) n (%) | Adverse event: Dry skin [2, 6]: 0 n (%) | Adverse event: Fatigue [2, 6]: 1 (17) n (%) | Adverse event: Gastrointestinal disorders [2, 6]: 0 n (%) | Adverse event: Headache [2, 6]: 1 (17) n (%) | Adverse event: Lethargy [2, 6]: 0 n (%) | Adverse event: Musculoskeletal stiffness [2, 6]: 0 n (%) | Adverse event: Nausea [2, 6]: 0 n (%) | Adverse event: Oropharyngeal pain [2, 6]: 0 n (%) | Adverse event: Rash [2, 6]: 0 n (%) | Adverse event: Somnolence [2, 6]: 0 n (%) | Adverse event: Vessel puncture site bruise [2, 6]: 0 n (%) | Adverse event: Abdominal distension [2, 7]: 1 (4) n (%) | Adverse event: Abdominal pain [2, 7]: 1 (4) n (%) | Adverse event: Abnormal dreams [2, 7]: 2 (8) n (%) | Adverse event: Agitation [2, 7]: 1 (4) n (%) | Adverse event: Any event [2, 7]: 19 (76) n (%) | Adverse event: Arthropod bite [2, 7]: 0 n (%) | Adverse event: Back pain [2, 7]: 2 (8) n (%) | Adverse event: Catheter‐site bruise [2, 7]: 1 (4) n (%) | Adverse event: Catheter‐site pain [2, 7]: 0 n (%) | Adverse event: Constipation [2, 7]: 2 (8) n (%) | Adverse event: Contact dermatitis [2, 7]: 7 (28) n (%) | Adverse event: Contusion [2, 7]: 3 (12) n (%) | Adverse event: Disturbance in attention [2, 7]: 1 (4) n (%) | Adverse event: Dizziness [2, 7]: 2 (8) n (%) | Adverse event: Dry skin [2, 7]: 0 n (%) | Adverse event: Fatigue [2, 7]: 1 (4) n (%) | Adverse event: Gastrointestinal disorders [2, 7]: 6 (24) n (%) | Adverse event: Headache [2, 7]: 3 (12) n (%) | Adverse event: Lethargy [2, 7]: 1 (4) n (%) | Adverse event: Musculoskeletal stiffness [2, 7]: 1 (4) n (%) | Adverse event: Nausea [2, 7]: 1 (4) n (%) | Adverse event: Oropharyngeal pain [2, 7]: 1 (4) n (%) | Adverse event: Rash [2, 7]: 1 (4) n (%) | Adverse event: Somnolence [2, 7]: 0 n (%) | Adverse event: Vessel puncture site bruise [2, 7]: 1 (4) n (%) | Adverse event: Abdominal distension [2, 8]: 0 n (%) | Adverse event: Abdominal pain [2, 8]: 0 n (%) | Adverse event: Abnormal dreams [2, 8]: 0 n (%) | Adverse event: Agitation [2, 8]: 0 n (%) | Adverse event: Any event [2, 8]: 6 (86) n (%) | Adverse event: Arthropod bite [2, 8]: 2 (29) n (%) | Adverse event: Back pain [2, 8]: 0 n (%) | Adverse event: Catheter‐site bruise [2, 8]: 0 n (%) | Adverse event: Catheter‐site pain [2, 8]: 1 (14) n (%) | Adverse event: Constipation [2, 8]: 0 n (%) | Adverse event: Contact dermatitis [2, 8]: 0 n (%) | Adverse event: Contusion [2, 8]: 0 n (%) | Adverse event: Disturbance in attention [2, 8]: 0 n (%) | Adverse event: Dizziness [2, 8]: 1 (14) n (%) | Adverse event: Dry skin [2, 8]: 1 (14) n (%) | Adverse event: Fatigue [2, 8]: 0 n (%) | Adverse event: Gastrointestinal disorders [2, 8]: 2 (29) n (%) | Adverse event: Headache [2, 8]: 2 (29) n (%) | Adverse event: Lethargy [2, 8]: 1 (14) n (%) | Adverse event: Musculoskeletal stiffness [2, 8]: 0 n (%) | Adverse event: Nausea [2, 8]: 1 (14) n (%) | Adverse event: Oropharyngeal pain [2, 8]: 1 (14) n (%) | Adverse event: Rash [2, 8]: 0 n (%) | Adverse event: Somnolence [2, 8]: 1 (14) n (%) | Adverse event: Vessel puncture site bruise [2, 8]: 0 n (%) | participants reporting palpitations ([2]; Part 2, 200‐mg + expansion cohort, one participant, mild, unrelated to study drug): 2% | most common AEs: contact dermatitis [2, 9]: 13.8% | most common AEs: dizziness [2, 9]: 12.1% | most common AEs: headache [2, 9]: 25.9% | participants discontinued because of grade 1 maculopapular rash ([2]; expansion cohort, one participant): 2% | inhibition across HIV‐1 subtypes (HIV‐1 subtypes): broad‐spectrum inhibition across various HIV‐1 subtypes | AUC ([3]; 50 mg, Day 1, 50 mg, N = 6): 2860 ng·h/mL | Cmax ([3]; 50 mg, Day 1, 50 mg, N = 6): 215 ng/mL | Tmax ([3]; 50 mg, Day 1, 50 mg, N = 6): 3.8 h | AUC ([3]; 100 mg, Day 1, 100 mg, N = 6): 6800 ng·h/mL | Cmax ([3]; 100 mg, Day 1, 100 mg, N = 6): 536 ng/mL | Tmax ([3]; 100 mg, Day 1, 100 mg, N = 6): 4.3 h | AUC ([3]; 320 mg, Day 1, 320 mg, N = 7): 13500 ng·h/mL | Cmax ([3]; 320 mg, Day 1, 320 mg, N = 7): 1040 ng/mL | Tmax ([3]; 320 mg, Day 1, 320 mg, N = 7): 4 h | increase in exposure upon repeat dosing ([3]; in vivo): two‐ to three‐fold | dose‐proportionality of Cmax and AUC ([3]; multiple‐dose administration 50‐320 mg): trend toward less than dose‐proportional increases in exposure | time to steady state ([3]; repeat once‐daily dosing): ≤ 8 days | attainment of steady state (slope of trough concentration vs time close to zero) ([3]; trough concentrations from all participants): ≤ 8 days | dose‐proportionality of Cmax and AUC ([4]; 1‐ to 700‐mg single dose range): approximately dose‐proportional increase in exposure | AUC ([4]; 1 mg): 57 ng·h/mL | Cmax ([4]; 1 mg): 5 ng/mL | Tmax ([4]; 1 mg, tmax, median (range), single dose 1 mg, N = 6): 3.5 h | AUC ([4]; 3 mg): 329 ng·h/mL | Cmax ([4]; 3 mg): 14 ng/mL | half-life ([4]; 3 mg, t1/2, geometric mean (%CVb), single dose 3 mg, N = 6): 20.5 h | Tmax ([4]; 3 mg, tmax, median (range), single dose 3 mg, N = 6): 4.5 h | AUC ([4]; 10 mg): 1230 ng·h/mL | Cmax ([4]; 10 mg): 47 ng/mL | Tmax ([4]; 10 mg, tmax, median (range), single dose 10 mg, N = 6): 3.5 h | AUC ([4]; 30 mg): 2990 ng·h/mL | Cmax ([4]; 30 mg): 130 ng/mL | Tmax ([4]; 30 mg, tmax, median (range), single dose 30 mg, N = 6): 4 h | AUC ([4]; 100 mg): 8540 ng·h/mL | Cmax ([4]; 100 mg): 372 ng/mL | Tmax ([4]; 100 mg, tmax, median (range), single dose 100 mg, N = 6): 3.8 h | AUC ([4]; 200 mg): 15000 ng·h/mL | Cmax ([4]; 200 mg): 579 ng/mL | Tmax ([4]; 200 mg, tmax, median (range), single dose 200 mg, N = 6): 3 h | AUC ([4]; 400 mg): 43000 ng·h/mL | Cmax ([4]; 400 mg): 1880 ng/mL | Tmax ([4]; 400 mg, tmax, median (range), single dose 400 mg, N = 6): 3.3 h | AUC ([4]; 700 mg): 39700 ng·h/mL | Cmax ([4]; 700 mg): 1720 ng/mL | Tmax ([4]; 700 mg, tmax, median (range), single dose 700 mg, N = 6): 3.3 h | half-life ([4]; estimated half‐life, single‐ and multiple‐dose administration after a moderate‐calorie and ‐fat breakfast): 21.2 to 28.4 h | half-life ([4]; half‐life, abstract summary of the FTIH study): ~24 h | half-life ([4]; mean half‐life, 10‐ to 700‐mg single doses): ~24 h | Tmax ([4]; median tmax, after administration, range across doses): 3 to 4.5 h | change in exposure from 400 to 700 mg ([4]; single dose): no increase in exposure from 400 to 700 mg | time detectable in plasma ([4]; single dose 1 and 3 mg): up to 48 hours | time detectable in plasma ([4]; single dose 10‐700 mg): up to 96 hours
